Measurements published in ChEMBL document CHEMBL1156231, “Alkylation of a human telomere sequence by heterotrimeric chlorambucil PI polyamide conjugates” (Bioorg Med Chem, 2010).
Active and inactive are the calls of the source. No cut-off for these calls is given here.

Columns and labels:
Nucleic Acid [1] = assay: Binding affinity to human telomeric DNA expressed in Escherichia coli DH5alpha assessed as alkylation of G and C rich strand at 10 nM after 24 hrs by PAGE analysis
Summary of the method: (§1)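 5'-Texas Red-labelled telomere-containing DNA fragment (insert cloned and propagated in E. coli DH5a, PCR-amplified, purified), alkylated with conjugate at various concentrations in 5 mM sodium phosphate buffer pH 7.0, 10% DMF, room temperature, 24 h. Reaction stopped with calf thymus DNA and heating 95 °C, 5 min. Alkylation sites read by high-resolution denaturing polyacrylamide gel electrophoresis.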

Nucleic Acid [2] = assay: Binding affinity to human telomeric DNA expressed in Escherichia coli DH5alpha assessed as alkylation of complementary C rich site at 50 to 200 nM after 24 hrs by PAGE analysis; summary of the method: as §1
Nucleic Acid [3] = assay: Binding affinity to human telomeric DNA expressed in Escherichia coli DH5alpha assessed as alkylation of G rich 5^-GGTTAGGGTTA-3^ strand at 50 to 200 nM after 24 hrs by PAGE; summary of the method: as §1

Compound: CN(C)CCCNC(=O)c1nc(NC(=O)c2nc(NC(=O)c3nc(NC(=O)CCNC(=O)CCNC(=O)c4nc(NC(=O)c5nc(NC(=O)c6nc(NC(=O)CCCc7ccc(N(CCCl)CCCl)cc7)cn6C)cn5C)cn4C)cn3C)cn2C)cn1C
- Activity (Nucleic Acid [1]): Active
- Activity (Nucleic Acid [2]): Active
- Activity (Nucleic Acid [3]): inactive
